In the library only some 1.5% were active in any assay of this set; here they are far more common.
APJ agonist: agonists of human APJ apelin receptor; 330,000 compounds, 0.11% hits; P35414; AID 2520; activation, % at 20 µM; CHO-K1 APJ PathHunter beta-arrestin, luminescence; 0% DMSO wells, 100% apelin;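 active = activation more than six SD over the plate average, tested at 20 µM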;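 note: 0% = DMSO alone and 100% = apelin-13 at 10 nM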
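Test system: CHO-K1 APJ beta-arrestin complementation cell line. Amount: cell density 1000 per well. Controls: DMSO negative, 10 nM Apelin-13 positive. Signal: luminescent beta-gal fragment complementation, chemiluminescent substrate. Read-out basis: agonist-driven arrestin binding to APJ. Timing: compound stimulation 90 min at 25 °C, detection 60 min.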
EBI2 antag: antagonists of human EBI2 receptor | 360,000 compounds, 0.81% hits | EBI2 beta-arrestin recruitment, luminescence, 7a,25-OHC stimulated | inhibition, % at 5 µM; in the data active = inhibition above about 38%;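 note: enzyme fragment complementation signal reports receptor beta-arrestin coupling in cells; 0% = agonist plus DMSO wells and 100% = wells without agonist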
APJ antagonist: antagonists of human APJ apelin receptor. 330,000 compounds, 0.32% hits. P35414. inhibition, % at 20 µM. AID 2521. CHO-K1 APJ beta-arrestin complementation, luminescence;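 active = inhibition above about 40% at 20 µM, limit read from the data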;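 note: cells challenged with 10 nM apelin-13 agonist together with compound; plate controls were apelin-13 plus DMSO wells for no effect and DMSO wells lacking apelin-13 for full effect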
CXCR6 inh: inhibitors of human CXCR6 receptor; O00574; CHO-K1 PathHunter CXCR6 beta-arrestin, luminescence; inhibition, % at 20 µM; 360,000 compounds, 0.36% hits; AID 602244; in the data active = inhibition above about 34%, passing the limit was not always enough;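 note: antagonist mode with CXCL16 agonist at 10 nM final; 0% = 10 nM CXCL16 with DMSO and 100% = unstimulated wells without agonist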
CCR6 antag: blocks CCL20-driven beta-arrestin recruitment at human CCR6. P51684. CHO-K1 CCR6 PathHunter beta-arrestin, luminescence, CCL20-stimulated. inhibition, % at 20 µM. 340,000 compounds, 0.49% hits. AID 493098;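 active = compounds whose inhibition of the agonist-driven luminescence signal at 20 µM reaches about 50%, limit read from the data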;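 note: cells stimulated with CCL20 at 14 nM final; plate controls were DMSO with CCL20 for no effect and DMSO without agonist for full effect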
Target sequence (P51684 whole entry, looked up): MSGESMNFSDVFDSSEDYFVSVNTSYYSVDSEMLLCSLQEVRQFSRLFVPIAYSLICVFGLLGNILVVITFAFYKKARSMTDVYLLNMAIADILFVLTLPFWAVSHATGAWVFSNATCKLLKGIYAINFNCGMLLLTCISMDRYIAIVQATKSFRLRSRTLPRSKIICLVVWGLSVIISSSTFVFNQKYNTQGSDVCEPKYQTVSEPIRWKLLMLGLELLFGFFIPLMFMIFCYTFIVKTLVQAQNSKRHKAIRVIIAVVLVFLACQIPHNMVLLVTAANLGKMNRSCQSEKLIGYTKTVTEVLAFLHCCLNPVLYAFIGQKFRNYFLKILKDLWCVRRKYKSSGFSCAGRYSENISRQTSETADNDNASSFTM
EBI2 conf: confirmation of human EBI2 receptor antagonists; shares compounds with EBI2 antag; EBI2 beta-arrestin luminescence, 7a,25-OHC antagonism; inhibition, % at 5 µM; 2,400 compounds, 29% hits; AID 651997;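 active = inhibition of at least 50%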
EBI2 ag: counter-screen for EBI2 antagonists: EBI2 agonist activity; EBI2-expressing cells, agonist mode, luminescence, 60 min; 0% vehicle, 100% 7α,25-dihydroxycholesterol control; 2,400 tested, under 10 active; AID 652000; activation, % at 5 µM; shares compounds with EBI2 antag;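 active = activation of at least 50%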
bGal counter: beta-galactosidase inhibition counter-screen; shares compounds with EBI2 antag; purified beta-galactosidase, luminescent Galacton Star, 15 min; inhibition, % at 5 µM; 2,400 compounds, 1% hits;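 active = replicate-average signal at least 3 plate SD below neutral wells, shown as high inhibition, flagging enzyme-inhibiting false positives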;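 note: 0% = DMSO wells with enzyme and 100% = wells lacking enzyme; higher means stronger loss of beta-gal luminescence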
* hit, by the source's call; / = no result given.

SMILES	APJ agonist	EBI2 antag	APJ antagonist	CXCR6 inh	CCR6 antag	EBI2 conf	EBI2 ag	bGal counter
Nc1cc(=O)[nH]c(SCC(=O)Nc2cc(Cl)cc(Cl)c2)n1	-2.7	11.3	-5.3	7.0	-1.4	/	/	/
O=C(CS)Nc1ccc2ccccc2c1	/	39.6*	/	-5.8	8.1	26.1	0.2	2.6
Cc1ccc(C(=O)NCCN2CCN(C(=O)c3ccc(C)c(C)c3)CC2)cc1C	-3.8	13.3	4.5	3.2	1.6	/	/	/
Cc1ccc(C(=O)NNC(=O)CSc2nnc(-c3ccccc3)n2Cc2ccccc2)cc1	-2.9	96.0*	11.3	6.3	-1.1	88.7*	0.2	3.8
C/C(=N\NC(=O)c1c[nH]c2ccccc12)c1ccccn1	5.1	7.2	-40.1	-4.2	0.0	/	/	/
COc1ccc(-c2cc3nc(-c4ccccc4)cc(N4CCC(O)CC4)n3n2)cc1	6.0	63.9*	-2.6	-9.3	-12.1	55.7*	-0.4	-22.5
CN(C(=O)c1ccc(=O)n(Cc2ccc(Cl)cc2)c1)c1ccccc1	-0.4	56.0*	-13.2	-2.4	4.3	36.4	-1.2	-14.1
OC(CC1CC12c1ccccc1-c1ncccc12)(c1ccccc1)c1ccccc1 (configuration not stated)	0.2	47.1*	-4.7	15.4	13.6	39.4	-0.2	3.5
CC(=O)c1ccc(NC(=O)C2CCCNC2=O)cc1 (configuration not stated)	-1.1	55.2*	2.3	34.1	-13.7	7.6	0.8	7.3
O=C(CCc1ccccc1)N1CCN(C(=O)CCc2ccccc2)CC1	/	55.3*	/	0.2	9.3	24.8	-0.6	-8.3
C#CCn1cc(CNC[C@H]2O[C@@H](n3cnc4c(=O)[nH]c(N)nc43)[C@H](O)[C@@H]2O)c2ccccc21	/	3.5	/	-2.6	/	/	/	/
CNC[C@@H](Cc1ccccc1)NC[C@@H](CC1CCCCC1)NCCCc1ccccc1	8.8	-26.7	32.5	-3.5	41.5	/	/	/
O=C(/C=C/c1ccc(F)cc1)c1ccc(N2CCOCC2)cc1	-2.6	65.8*	8.4	-0.5	23.5	50.9*	2.4	1.8
O=C1CCCC2=C1C(c1cccs1)Nc1ccc3ncccc3c12 (configuration not stated)	-2.2	21.3	9.7	-3.6	7.9	/	/	/
O=C(CCN1CCN(C(c2ccccc2)c2ccccc2)CC1)N/N=C/c1ccc(O)cc1	0.3	32.0	-4.8	1.9	28.2	/	/	/
Cc1cc(C)c2cc(C(=O)N3CCC(Cc4ccccc4)CC3)[nH]c2c1	-2.2	64.4*	-15.8	3.5	11.1	41.5	1.8	-9.9
O=C(NCCc1ccccc1)c1ccc(CS(=O)Cc2ccc(Cl)cc2)o1 (configuration not stated)	-2.3	60.0*	1.6	-4.2	10.0	35.2	0.7	6.7
CCOc1ccc(/C=N/OCC(=O)NC(c2ccccc2)c2ccccc2)cc1	-2.8	79.5*	-1.2	4.5	-14.9	59.9*	0.9	7.2
CC1(c2nc3ccccc3[nH]2)c2ccccc2C(=O)N1Cc1ccccc1 (configuration not stated)	/	7.8	/	0.9	/	/	/	/
Cc1nc2[nH]c(=S)[nH]c2c(=O)[nH]1	/	-30.1	/	-10.1	-2.8	/	/	/
COc1ccc(-c2noc(CSc3nnc(Cc4ccccc4)n3-c3ccc(Cl)cc3)n2)cc1	-5.3	38.9*	-16.3	19.2	22.7	14.2	0.2	1.7
Cc1c(C(=O)N2CCN(C(c3ccccc3)c3ccccc3)CC2)oc2ccccc12	-3.9	87.3*	8.7	-1.4	17.8	40.3	-0.7	-5.0
O=C(O)c1cc(S(=O)(=O)NCCOc2ccccc2)ccc1Cl	-2.4	0.6	-2.8	-8.3	7.3	/	/	/
N#CCCN(NC1=NS(=O)(=O)c2ccccc21)C(=O)c1ccccc1Br	-4.4	-13.3	7.2	0.7	-3.2	/	/	/

Screens as filed in PubChem BioAssay.
